Results reported in ChEMBL document CHEMBL1154236, “Monoterpenes from Paeonia albiflora and their inhibitory activity on nitric oxide production by lipopolysaccharide-activated microglia” (J Nat Prod, 2009).

Test system: N9
Experiment: Antiinflammatory activity against mouse N9 cells assessed as inhibition of LPS-induced nitric oxide production after 48 hrs by Griess reaction relative to control
Format: functional, cell-based
Details: Homo sapiens, N9, 48 h
Method in brief: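 Murine N9 microglia (IMDM, 5% heat-inactivated FBS, 2 mM L-glutamine, 5 × 10^-5 M 2-mercaptoethanol), 1 × 10^5 cells/well, precultured 24 h at 37 °C, 5% CO2. Then LPS 1 µg/mL plus compound (DMSO stock diluted in PBS pH 7.4, DMSO ≤0.1%) for 48 h. Supernatant nitrite read by Griess reagent, 15 min room temperature, A540. Expressed as % of LPS-only response. IC50 from linear/nonlinear regression, n = 3. Curcumin positive control.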

IC50: > 100 µM
Structure (SMILES): COC1O[C@@]2(C)CC(=O)[C@@H]3C[C@]2(O[C@@H]2O[C@H](CO)[C@@H](O)[C@H](O)[C@H]2O)[C@@]13COC(=O)c1ccccc1 (stereo partly specified)
